According to ChEMBL document CHEMBL2384903, “Highly efficient biocompatible neuroprotectants with dual activity as antioxidants and P2Y receptor agonists” (J Med Chem, 2013):
Activity calls are given as the source filed them. The rule behind the calls is not given here.

Columns and labels:
[1] = tested on: PC-12; test: Antioxidant activity in rat PC12 cells assessed as inhibition of Fe2+-induced ROS production after 1 hr by DCFH-DA staining-based fluorometric analysis; assay type: functional, cell-based; details: Rattus norvegicus, PC-12, 1 h; read-out: IC50
Procedure, shortened: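 PC12 cells grown in DMEM, seeded 24 h. Loaded with DCFH-DA (ethanol stock diluted 100-fold in PBS) for 20 min, then probe removed. Nucleotides added at final 0.2–200 μM, and oxidation started with FeSO4 at final 0.16 μM. Fluorescence at 485/530 nm read during 1 h at 37 °C. […] Mean ± SD of two experiments.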

[2] = biological target: P2Y purinoceptor 1 (Homo sapiens, UniProt P47900); test: Agonist activity at human GFP-tagged P2Y1R transfected in human 1321N1 cells assessed as induction of intracellular calcium mobilization by fluorescence assay; assay type: functional, cell-based
Sequence of P2Y purinoceptor 1 (Homo sapiens, UniProt P47900) (P47900 whole entry): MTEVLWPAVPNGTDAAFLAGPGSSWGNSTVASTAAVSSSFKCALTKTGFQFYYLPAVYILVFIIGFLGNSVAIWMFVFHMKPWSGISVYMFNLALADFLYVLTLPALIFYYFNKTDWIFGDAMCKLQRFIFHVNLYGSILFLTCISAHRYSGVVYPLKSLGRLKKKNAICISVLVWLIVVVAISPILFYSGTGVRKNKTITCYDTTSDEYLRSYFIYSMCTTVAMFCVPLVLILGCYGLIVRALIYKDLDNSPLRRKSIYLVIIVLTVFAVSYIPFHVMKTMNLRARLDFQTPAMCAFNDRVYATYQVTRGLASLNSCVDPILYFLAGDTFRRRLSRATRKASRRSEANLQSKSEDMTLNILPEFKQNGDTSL

[3] = biological target: P2Y purinoceptor 1 (Rattus norvegicus, UniProt P49651); test: Agonist activity at rat brain P2Y1R transfected in HEK293 cells assessed as induction of intracellular calcium mobilization by fluorescence assay; assay type: functional, cell-based
Sequence of P2Y purinoceptor 1 (Rattus norvegicus, UniProt P49651) (P49651 whole entry): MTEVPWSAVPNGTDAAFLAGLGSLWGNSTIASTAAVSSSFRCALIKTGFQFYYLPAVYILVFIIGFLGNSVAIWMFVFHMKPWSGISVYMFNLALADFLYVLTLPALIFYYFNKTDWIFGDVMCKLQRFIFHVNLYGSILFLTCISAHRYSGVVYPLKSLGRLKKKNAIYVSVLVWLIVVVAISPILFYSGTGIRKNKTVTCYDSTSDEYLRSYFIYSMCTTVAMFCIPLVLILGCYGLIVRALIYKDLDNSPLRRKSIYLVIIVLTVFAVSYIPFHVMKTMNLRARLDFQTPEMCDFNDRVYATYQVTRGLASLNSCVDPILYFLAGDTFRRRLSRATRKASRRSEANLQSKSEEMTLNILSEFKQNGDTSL

[4] = Antioxidant activity assessed as inhibiton of Fe2+-induced Fenton reaction-mediated hydroxyl radical formation from H2O2 measured for 150 secs by ESR analysis in presence of DMPO; assay type: functional
Procedure, shortened: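 Spin-trap ESR run at room temperature, final volume 100 μL. 5–500 μM compound is combined with ammonium iron(II) sulfate (1 mM stock) and Tris pH 7.4. After 30 s mixing, DMPO (100 mM stock) and H2O2 (100 mM stock) are added, with final pH 7.2–7.4. Spectrum is recorded 150 s after H2O2 at 9.76 GHz, 6.35 mW. Mean ± SD of three experiments.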

[5] = Antioxidant activity assessed as free radical scavenging activity after 7 mins by ABTS radical cation decolorization assay; assay type: functional
Procedure, shortened: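 ABTS•+ is made from 7 mM ABTS and 2.45 mM persulfate (final), left in the dark at RT for 12–16 h, then diluted in water pH 7.4 to A734 0.80. It is mixed with compound or Trolox standard (final 0–60 μM), and A734 is read at exactly 7 min. Percent inhibition is plotted against concentration, with solvent blanks. Each run is done at least three times, in triplicate.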

[6] = biological target: T1, P2Y purinoceptor 11 (Homo sapiens, UniProt Q96G91); test: Agonist activity at human GFP-tagged P2Y11R transfected in human 1321N1 cells assessed as induction of intracellular calcium mobilization by fluorescence assay; assay type: functional, cell-based
T1 sequence (Q96G91 whole entry): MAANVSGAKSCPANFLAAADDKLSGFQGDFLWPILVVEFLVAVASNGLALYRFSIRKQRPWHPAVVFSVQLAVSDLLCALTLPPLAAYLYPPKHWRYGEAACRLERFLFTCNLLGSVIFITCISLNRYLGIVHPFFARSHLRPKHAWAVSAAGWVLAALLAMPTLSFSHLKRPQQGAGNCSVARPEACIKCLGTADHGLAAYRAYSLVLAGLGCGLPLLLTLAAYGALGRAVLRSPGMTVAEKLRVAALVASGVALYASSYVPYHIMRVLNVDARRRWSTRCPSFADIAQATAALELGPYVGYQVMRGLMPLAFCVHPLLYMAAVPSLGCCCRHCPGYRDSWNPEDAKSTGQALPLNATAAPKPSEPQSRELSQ

[7] = tested on: PC-12; test: Cytotoxicity against rat PC12 cells assessed as cell viability up to 200 uM after 48 hrs by MTT assay; assay type: cell-based; details: pc-12, 48 h
Procedure, shortened: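 PC12 cells were exposed to compounds at various concentrations up to 200 μM for 48 h, and viability was measured by MTT assay.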

[8] = Neuroprotective activity in rat primary cortical neurons assessed as decrease in FeSO4-induced oxidative stress measured cell vitality at 1 uM after 24 hrs by MTT assay relative to control; assay type: functional, cell-based; parameters: scale not given: the % may be the effect or the level left; details: Cerebral cortex neuron
Procedure, shortened: (§1)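 Cortical neurons came from 1-day-old rat brain, were trypsin-dissociated and plated on polyornithine. They were grown in serum-free DMEM/F12 with B-27, then Ara-C treated for 48 h. Cells were treated with 0.01−5 μM nucleotide before FeSO4 (3 μM final) for 24 h. MTT 1 mg/mL was applied for 2 h at 37 °C, formazan dissolved in DMSO, absorbance read at 550 nm. Viability was expressed relative to vehicle control, mean ± SD of three independent experiments in triplicate.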

[9] = species on record: Homo sapiens; test: Selectivity ratio of EC50 for human GFP-tagged P2Y11R to EC50 for human GFP-tagged P2Y1R
Procedure, shortened: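 1321N1 astrocytoma cells stably expressing human P2Y1-GFP or P2Y11-GFP were loaded with 2 μM fura-2 AM plus 0.02% pluronic acid in HEPES-buffered saline pH 7.4 for 30 min at 37 °C. They were then superfused at 37 °C with graded agonist concentrations. [Ca2+]i was read as the F340/F380 ratio (510 nm emission) in GFP-positive cells, at least 40 cells per point. EC50 came from concentration–response curves, n = 3.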

[10] = Half life in human serum at 0.1 mg after 6 hrs by HPLC analysis; assay type: ADME, cell-free
Procedure, shortened: (§2)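 0.1 mg compound in water was mixed with human blood serum and RPMI-1640 medium (1:3 serum:medium) and incubated at 37 °C for 0−24 h. Remaining intact nucleotide was quantified from the change in its HPLC peak integration over time.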

[11] = biological target: P2Y purinoceptor 12 (Rattus norvegicus) (UniProt Q9EPX4); test: Agonist activity at P2Y12R in rat PC12 cells assessed as decrease in FeSO4-induced ROS formation at 0.04 to 100 uM after 1 hr by DCFH-DA staining-based fluorometric analysis in presence of P2Y12R antagonist 2-MeS-AMP; assay type: cell-based; details: PC-12
Sequence of P2Y purinoceptor 12 (Rattus norvegicus) (Q9EPX4 whole entry): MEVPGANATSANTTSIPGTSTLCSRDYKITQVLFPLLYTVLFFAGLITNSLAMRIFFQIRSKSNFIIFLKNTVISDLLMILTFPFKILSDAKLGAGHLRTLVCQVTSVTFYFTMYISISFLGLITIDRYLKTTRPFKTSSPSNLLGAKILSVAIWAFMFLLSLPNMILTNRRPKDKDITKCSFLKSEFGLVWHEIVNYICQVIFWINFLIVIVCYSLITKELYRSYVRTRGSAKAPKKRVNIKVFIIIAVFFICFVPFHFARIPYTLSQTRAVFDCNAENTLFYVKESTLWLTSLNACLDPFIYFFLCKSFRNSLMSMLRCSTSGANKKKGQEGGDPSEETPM
Procedure, shortened: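 PC12 cells seeded 24 h in DMEM, pretreated with 50 μM 2-MeS-AMP for 20 min, then loaded with DCFH-DA (stock 2 mg/mL in ethanol, diluted 100-fold in PBS) for 20 min and washed. Test agent added at 0.04−100 μM final. Oxidation started with FeSO4 at 0.16 μM final. Incubated 1 h at 37 °C, fluorescence read at 485/530 nm. Inhibition of ROS compared with control lacking antagonist.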

[12] = Neuroprotective activity in rat primary cortical neurons assessed as decrease in FeSO4-induced oxidative stress measured cell viability after 24 hrs by MTT assay; assay type: functional, cell-based; details: Cerebral cortex neuron; procedure, shortened: as §1
[13] = Metabolic stability in human serum assessed as compound remaining at 0.1 mg after 6 hrs by HPLC analysis; assay type: ADME, cell-free; details: read-out: Stability; procedure, shortened: as §2
[14] = Antioxidant activity assessed as inhibiton of Fe2+-induced Fenton reaction-mediated hydroxyl radical formation from H2O2 relative to trolox; assay type: functional
Procedure, shortened: (§3)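 Fe(II)-H2O2 hydroxyl radical assay read by ESR with DMPO spin trap. Ammonium iron(II) sulfate (1 mM, stock) was added to 5−500 μM test compound, then 1 mM Tris pH 7.4. After 30 s mixing, DMPO then H2O2 were added. Final pH 7.2−7.4, 100 μL total, room temperature. Spectrum recorded 150 s after H2O2. IC50 given as mean ± SD of three experiments.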

[15] = Antioxidant activity assessed as inhibiton of Fe2+-induced Fenton reaction-mediated hydroxyl radical formation from H2O2 relative to ATP; assay type: functional; procedure, shortened: as §3

IC50 [1]	EC50 [2]	IC50 [4]	IC50 [5]	Structure (SMILES)	other results
1000 nM	74 nM	66000 nM	23000 nM	B[P@@](=O)(OC[C@H]1O[C@@H](n2cnc3c(N)nc(Cl)nc32)[C@H](O)[C@@H]1O)OP(=O)(O)OP(=O)(O)O	EC50 [3]: 4.5 nM
400 nM	200 nM	59000 nM	> 60000 nM	B[P@@](=O)(OC[C@H]1O[C@@H](n2cnc3c(N)ncnc32)[C@H](O)[C@@H]1O)OP(=O)(O)OP(=O)(O)OP(=O)(O)OP(=O)(O)OC[C@H]1O[C@@H](n2cnc3c(N)ncnc32)[C@H](O)[C@@H]1O	EC50 ([6]; 1321-n1): Not Active
1200 nM	3000 nM	47000 nM	> 60000 nM	B[P@](=O)(OC[C@H]1O[C@@H](n2cnc3c(N)ncnc32)[C@H](O)[C@@H]1O)OP(=O)(O)OP(=O)(O)OP(=O)(O)OP(=O)(O)OC[C@H]1O[C@@H](n2cnc3c(N)ncnc32)[C@H](O)[C@@H]1O	EC50 ([6]; 1321-n1): Not Active
180 nM	150 nM	131000 nM	24000 nM	B[P@@](=O)(OC[C@H]1O[C@@H](n2cnc3c(N)nc(Cl)nc32)[C@H](O)[C@@H]1O)OP(=O)(O)C(Cl)(Cl)P(=O)(O)O	EC50 ([6]; read-out: EC50): 1400 nM

Second part, the molecule before the results:

Structure (SMILES)	IC50 [1]	EC50 [2]	IC50 [4]	IC50 [5]	other results
CSc1nc(N)c2ncn([C@@H]3O[C@H](COP(=O)(O)OP(=O)(O)O)[C@H](O)[C@H]3OC(=O)c3ccccc3)c2n1					EC50 ([6]; read-out: EC50): 1500 nM
[BH3-]P(=O)(OC[C@H]1O[C@@H](n2cnc3c(N)ncnc32)[C@H](O)[C@@H]1O)OP(=O)([O-])OP(=O)([O-])OP(=O)([O-])OP(=O)([O-])OC[C@H]1O[C@@H](n2cnc3c(N)ncnc32)[C@H](O)[C@@H]1O.[Na+].[Na+].[Na+].[Na+].[Na+] (stereo partly specified)					Activity [7]: Non-toxic
B[P@@](=O)(OC[C@H]1O[C@@H](n2cnc3c(N)nc(Cl)nc32)[C@H](O)[C@@H]1O)OP(=O)(O)O	80 nM	7 nM	175000 nM	40000 nM	EC50 ([6]; read-out: EC50): 3680 nM; Activity [8]: < 60%; Ratio EC50 [9]: < 530; half-life [10]: 7 h; Activity [11]: inactive; EC50 [12]: 170 nM; remaining at 6 h [13]: 53%
BP(=O)(OC[C@H]1O[C@@H](n2cnc3c(N)nc(Cl)nc32)[C@H](O)[C@@H]1O)OP(=O)(O)O (stereo partly specified)					Activity [7]: Non-toxic
Nc1ncnc2c1ncn2[C@@H]1O[C@H](COP(=O)(O)OP(=O)(O)OP(O)(O)=S)[C@@H](O)[C@H]1O					fold change (FC) [14]: 20; fold change (FC) [15]: 100
BP(=O)(OP(=O)(O)OP(=O)(O)OC[C@H]1O[C@@H](n2cnc3c(N)ncnc32)[C@H](O)[C@@H]1O)OP(=O)(O)OP(=O)(O)OC[C@H]1O[C@@H](n2cnc3c(N)ncnc32)[C@H](O)[C@@H]1O	5000 nM	1200 nM	161000 nM	61000 nM	
[BH3-][P@@](=O)(OC[C@H]1O[C@@H](n2cnc3c(N)ncnc32)[C@H](O)[C@@H]1O)OP(=O)([O-])[O-].[Na+].[Na+].[Na+]	1000 nM	300 nM	47000 nM	26000 nM	EC50 ([6]; 1321-n1): Not Active; remaining at 6 h [13]: 56%
